Test results published in ChEMBL document CHEMBL2384906, “Biological activity, design, synthesis and structure activity relationship of some novel derivatives of curcumin containing sulfonamides” (Eur J Med Chem, 2013).
Calls of active or inactive are those of the source.

Key:
Mus musculus = assay: Antiinflammatory activity in mouse assessed as inhibition of carrageenan-induced increase in paw volume at 200 mg/kg administered 1 hr prior to carrageenan challenge measured after 3 hrs relative to control; type: functional
Method in brief: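 Mice were fasted 2 h and placed in groups of five. Controls received saline i.p. Phenylbutazone was given at 100 mg/kg i.p., curcumin at 200 mg/kg i.p., and derivatives at 200 mg/kg. After 1 h, 0.1 mL of 1% carrageenan in saline was injected subplantar into the right hind paw. Paw volume was followed by plethysmometer for 3 h, and % inhibition was calculated as (Vc − Vt)/Vc × 100.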

HCT-116 = assay: Cytotoxicity against human HCT116 cells after 24 hrs by MTT assay; type: functional, cell-based
Method in brief: (§1)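 The MTT assay seeded 5 × 10⁴ cells per well and grew them 24 h in RPMI 1640 with compound at 2.5–200 µM. Medium without cells was the blank and adriamycin the positive control. MTT was added for 4 h at 37 °C, formazan was solubilised, and absorbance was read at 570 nm. IC50 is the concentration that cuts viability 50% against untreated cells.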

QG-56 = assay: Cytotoxicity against human QG56 cells after 24 hrs by MTT assay; type: functional, cell-based; method in brief: as §1
HeLa = assay: Cytotoxicity against human HeLa cells after 24 hrs by MTT assay; type: functional, cell-based; method in brief: as §1
HepG2 = assay: Cytotoxicity against human HepG2 cells after 24 hrs by MTT assay; type: functional, cell-based; method in brief: as §1
Trichoderma viride [1] = assay: Antifungal activity against Trichoderma viride MTCC 1107 after 48 hrs; type: functional; settings: MTCC 1107, 48 h
Trichoderma viride [2] = assay: Antifungal activity against Trichoderma viride MTCC 1107 assessed as zone of inhibition at 20 uM after 48 hrs by disc diffusion method; type: functional
Method in brief: (§2)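 Spores from 4-day potato dextrose agar cultures, suspended in sterile water at 1.5 × 10⁵ CFU/mL. 0.2 mL was spread on potato dextrose agar. 5 mm filter-paper discs soaked with test compound were laid on the lawn. Incubation was 48 h at 28 °C, then the inhibition zone was measured in mm. Fluconazole was the positive control and acetone the negative control.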

Trichoderma viride [3] = assay: Antifungal activity against Trichoderma viride MTCC 1107 assessed as zone of inhibition at 40 uM after 48 hrs by disc diffusion method; type: functional; settings: MTCC 1107, 48 h, read-out: IZ; method in brief: as §2
Trichoderma viride [4] = assay: Antifungal activity against Trichoderma viride MTCC 1107 assessed as zone of inhibition at 80 uM after 48 hrs by disc diffusion method; type: functional; settings: MTCC 1107, 48 h, read-out: IZ; method in brief: as §2
Curvularia lunata [5] = assay: Antifungal activity against Curvularia lunata MTCC 581 after 48 hrs; type: functional; settings: MTCC 581, 48 h
Curvularia lunata [6] = assay: Antifungal activity against Curvularia lunata MTCC 581 assessed as zone of inhibition at 20 uM after 48 hrs by disc diffusion method; type: functional; method in brief: as §2
Curvularia lunata [7] = assay: Antifungal activity against Curvularia lunata MTCC 581 assessed as zone of inhibition at 40 uM after 48 hrs by disc diffusion method; type: functional; settings: MTCC 581, 48 h, read-out: IZ; method in brief: as §2
Aspergillus flavus [8] = assay: Antifungal activity against Aspergillus flavus MTCC 1021 after 48 hrs; type: functional; settings: MTCC 1021, 48 h
Curvularia lunata [9] = assay: Antifungal activity against Curvularia lunata MTCC 581 assessed as zone of inhibition at 80 uM after 48 hrs by disc diffusion method; type: functional; settings: MTCC 581, 48 h, read-out: IZ; method in brief: as §2
Aspergillus flavus [10] = assay: Antifungal activity against Aspergillus flavus MTCC 1021 assessed as zone of inhibition at 20 uM after 48 hrs by disc diffusion method; type: functional; method in brief: as §2
Aspergillus flavus [11] = assay: Antifungal activity against Aspergillus flavus MTCC 1021 assessed as zone of inhibition at 40 uM after 48 hrs by disc diffusion method; type: functional; settings: MTCC 1021, 48 h, read-out: IZ; method in brief: as §2
Aspergillus flavus [12] = assay: Antifungal activity against Aspergillus flavus MTCC 1021 assessed as zone of inhibition at 80 uM after 48 hrs by disc diffusion method; type: functional; settings: MTCC 1021, 48 h, read-out: IZ; method in brief: as §2
Aspergillus niger [13] = assay: Antifungal activity against Aspergillus niger MTCC 1108 after 48 hrs; type: functional; settings: MTCC 1108, 48 h
Aspergillus niger [14] = assay: Antifungal activity against Aspergillus niger MTCC 1108 assessed as zone of inhibition at 20 uM after 48 hrs by disc diffusion method; type: functional; method in brief: as §2
Aspergillus niger [15] = assay: Antifungal activity against Aspergillus niger MTCC 1108 assessed as zone of inhibition at 40 uM after 48 hrs by disc diffusion method; type: functional; method in brief: as §2
Aspergillus niger [16] = assay: Antifungal activity against Aspergillus niger MTCC 1108 assessed as zone of inhibition at 80 uM after 48 hrs by disc diffusion method; type: functional; settings: MTCC 1108, 48 h, read-out: IZ; method in brief: as §2
Escherichia coli [17] = assay: Antimicrobial activity against Escherichia coli ATCC 35218 after 24 hrs by broth micro serial dilution method; type: functional; settings: ATCC 35218, 24 h
Method in brief: (§3)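 This was broth microdilution in autoclaved Mueller-Hinton broth. 150 µL of compound per well was serially diluted […], and 50 µL of test organism was added. Plates were incubated 24 h at 37 °C and optical density was read.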

Escherichia coli [18] = assay: Antimicrobial activity against Escherichia coli ATCC 35218 assessed as diameter of inhibition zone at 20 uM after 24 hrs by Kirby -Baur disc diffusion method; type: functional
Method in brief: (§4)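 Kirby-Bauer disc diffusion was used. Acetone stocks (160 µM) were serially doubled down to 80, 40 and 20 µM. 4 µL of each went onto 5 mm sterile paper discs, which were dried 30 min at 50 °C. Inoculum was 1.5 × 10⁸ CFU/mL diluted to 3 × 10² CFU/mL, and 50 µL was spread on Mueller-Hinton agar. After 24 h at 37 °C the inhibition-zone diameter was measured. Ciprofloxacin served as positive control.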

Escherichia coli [19] = assay: Antimicrobial activity against Escherichia coli ATCC 35218 assessed as diameter of inhibition zone at 40 uM after 24 hrs by Kirby -Baur disc diffusion method; type: functional; settings: ATCC 35218, 24 h, read-out: DIZ; method in brief: as §4
Escherichia coli [20] = assay: Antimicrobial activity against Escherichia coli ATCC 35218 assessed as diameter of inhibition zone at 80 uM after 24 hrs by Kirby -Baur disc diffusion method; type: functional; settings: ATCC 35218, 24 h, read-out: DIZ; method in brief: as §4
Pseudomonas aeruginosa [21] = assay: Antimicrobial activity against Pseudomonas aeruginosa ATCC 15499 after 24 hrs by broth micro serial dilution method; type: functional; settings: ATCC 15499, 24 h; method in brief: as §3
Pseudomonas aeruginosa [22] = assay: Antimicrobial activity against Pseudomonas aeruginosa ATCC 15499 assessed as diameter of inhibition zone at 20 uM after 24 hrs by Kirby -Baur disc diffusion method; type: functional; method in brief: as §4
Pseudomonas aeruginosa [23] = assay: Antimicrobial activity against Pseudomonas aeruginosa ATCC 15499 assessed as diameter of inhibition zone at 40 uM after 24 hrs by Kirby -Baur disc diffusion method; type: functional; method in brief: as §4
Pseudomonas aeruginosa [24] = assay: Antimicrobial activity against Pseudomonas aeruginosa ATCC 15499 assessed as diameter of inhibition zone at 80 uM after 24 hrs by Kirby -Baur disc diffusion method; type: functional; settings: ATCC 15499, 24 h, read-out: DIZ; method in brief: as §4
Salmonella typhi [25] = assay: Antimicrobial activity against Salmonella typhi ATCC 23564 after 24 hrs by broth micro serial dilution method; type: functional, Salmonella enterica subsp. enterica serovar Typhi; settings: Salmonella enterica, ATCC 23564, 24 h
Salmonella typhi [26] = assay: Antimicrobial activity against Salmonella typhi ATCC 23564 assessed as diameter of inhibition zone at 20 uM after 24 hrs by Kirby -Baur disc diffusion method; type: functional; settings: Salmonella enterica subsp. enterica serovar Typhi
Salmonella typhi [27] = assay: Antimicrobial activity against Salmonella typhi ATCC 23564 assessed as diameter of inhibition zone at 40 uM after 24 hrs by Kirby -Baur disc diffusion method; type: functional, Salmonella enterica subsp. enterica serovar Typhi; settings: Salmonella enterica, ATCC 23564, 24 h; read-out: DIZ
Salmonella typhi [28] = assay: Antimicrobial activity against Salmonella typhi ATCC 23564 assessed as diameter of inhibition zone at 80 uM after 24 hrs by Kirby -Baur disc diffusion method; type: functional, Salmonella enterica subsp. enterica serovar Typhi; settings: Salmonella enterica, ATCC 23564, 24 h; read-out: DIZ
Bacillus cereus [29] = assay: Antimicrobial activity against Bacillus cereus MTCC 7350 after 24 hrs by broth micro serial dilution method; type: functional; method in brief: as §3
Bacillus cereus [30] = assay: Antimicrobial activity against Bacillus cereus MTCC 7350 assessed as diameter of inhibition zone at 80 uM after 24 hrs by Kirby -Baur disc diffusion method; type: functional; method in brief: as §4
Staphylococcus aureus [31] = assay: Antimicrobial activity against Staphylococcus aureus ATCC 11632 after 24 hrs by broth micro serial dilution method; type: functional; method in brief: as §3
Staphylococcus aureus [32] = assay: Antimicrobial activity against Staphylococcus aureus ATCC 11632 assessed as diameter of inhibition zone at 80 uM after 24 hrs by Kirby -Baur disc diffusion method; type: functional; method in brief: as §4

COc1cc(/C=C/C(=O)C(/N=N/c2ccc(S(N)(=O)=O)cc2)=C(O)/C=C/c2ccc(O)c(OC)c2)ccc1O
Not Active: IC50 (HCT-116) | IC50 (QG-56) | IC50 (HepG2)
10 mm: zone of inhibition at 40 µM (Trichoderma viride [3]) | zone of inhibition at 40 µM (Curvularia lunata [7]) | zone of inhibition at 80 µM (Aspergillus niger [16])
9 mm: zone of inhibition at 40 µM (Aspergillus flavus [11]) | zone of inhibition at 40 µM (Escherichia coli [19]) | zone of inhibition at 80 µM (Pseudomonas aeruginosa [24]) | zone of inhibition at 40 µM (Salmonella typhi [27])
11 mm: zone of inhibition at 80 µM (Trichoderma viride [4]) | zone of inhibition at 80 µM (Curvularia lunata [9]) | zone of inhibition at 80 µM (Aspergillus flavus [12]) | zone of inhibition at 80 µM (Salmonella typhi [28])
16.1%: inhibition in vivo at 200 mg/kg (Mus musculus)
> 100 µM: IC50 (HeLa)
12 mm: zone of inhibition at 80 µM (Escherichia coli [20])
inactive: inhibition zone (IZ) (Trichoderma viride [2]) | inhibition zone (IZ) (Curvularia lunata [6]) | inhibition zone (IZ) (Aspergillus flavus [10]) | inhibition zone (IZ) (Aspergillus niger [14]) | inhibition zone (IZ) (Aspergillus niger [15]) | diameter of the inhibition zone (DIZ) (Escherichia coli [18]) | diameter of the inhibition zone (DIZ) (Pseudomonas aeruginosa [22]) | diameter of the inhibition zone (DIZ) (Pseudomonas aeruginosa [23]) | diameter of the inhibition zone (DIZ) (Salmonella typhi [26]) | MIC (Bacillus cereus [29]) | diameter of the inhibition zone (DIZ) (Bacillus cereus [30]) | MIC (Staphylococcus aureus [31]) | diameter of the inhibition zone (DIZ) (Staphylococcus aureus [32])
> 80 µM: MIC (Trichoderma viride [1]) | MIC (Curvularia lunata [5]) | MIC (Aspergillus flavus [8]) | MIC (Aspergillus niger [13]) | MIC (Escherichia coli [17]) | MIC (Pseudomonas aeruginosa [21]) | MIC (Salmonella typhi [25])
